Hits are enriched below; roughly 2.3% of the tested compounds scored in any of these assays.
TRPC6 inhibitor: mouse TRPC6 channel inhibition; B-score at 10 µM; Q61143; HEK293-TRPC6, membrane potential dye, ACh-evoked depolarization; hits give low values; actives 1.1% (n = 310,000);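 active = B-score under library mean minus 3 SD, initial fluorescence not abnormally high, positive integrated signal ratio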;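 note: B-score derived from integrated fluorescence ratio over the kinetic read; more negative B-score means stronger inhibition of depolarization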
TRPC4 inh: blocks the mouse TRPC4 cation channel; B-score at 10 µM; Q9QUQ5; HEK293 TRPC4beta/mu-opioid, DAMGO-evoked Fluo4 calcium flux; hits give low values; actives 0.39% (n = 300,000);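 active = B-score over 3 SD under the library average, no early fluorescence shift, positive overall ratio signal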
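Assay system – HEK293 line stably carrying TRPC4beta and mu-opioid receptor · Doses – single dose · Detection – Fluo4 calcium-dye fluorescence, kinetic read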
TRPC4 potent: allosterically enhances the mouse TRPC4 cation channel; AID 2227; HEK293 TRPC4beta/mu-opioid, DAMGO EC20, Fluo-4 Ca2+ flux; hits give high values; actives 0.42% (n = 310,000); B-score at 10 µM; Q9QUQ5;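 active = B-score of calcium response area above 5 SD of library B-scores, with initial fluorescence ratio within 5 SD of library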
TRPC6 activator: activates the mouse TRPC6 cation channel. Q61143. HEK293-TRPC6 membrane potential dye fluorescence; hits give high values. B-score at 10 µM. actives 0.13% (n = 310,000). AID 2550;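 active = B-score of the integrated fluorescence ratio above library mean plus 3 SD, and starting fluorescence ratio within library mean plus 5 SD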;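 note: higher score means more depolarization so channel activation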
TRPC4 act: opens the mouse TRPC4 cation channel | Q9QUQ5 | HEK293 TRPC4beta/mu-opioid, Fluo4 calcium fluorescence; hits give high values | B-score at 10 µM | actives 0.49% (n = 310,000);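 active = B-score above 5 SD of library B-scores, and initial fluorescence ratio not above library mean plus 5 SD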;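 note: positive B-score marks a calcium rise read as TRPC4 activation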
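Material: HEK293 stable line with TRPC4beta plus mu-opioid receptor; technique: Fluo4 calcium-sensitive dye fluorescence, kinetic, 1 Hz baseline; timing: Fluo4 dye loading 45 min at room temperature, 110 s recording; controls: assay buffer as low control, maximal DAMGO as high control; read-out: integrated baseline-normalised fluorescence ratio, converted to per-well B score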
A number is an active result; – = inactive.

SMILES	TRPC6 inhibitor	TRPC4 inh	TRPC4 potent	TRPC6 activator	TRPC4 act
CCn1c(-c2ccccc2)csc1=Nc1ccc(O)cc1	–	-5	–	–	–
COc1ccc(-n2cnnc2SCC(=O)NC2CCS(=O)(=O)C2)cc1 (stereo unspecified)	–	–	–	–	–
O=C(C1CCN(Cc2cccs2)CC1)N1CCN(Cc2ccc3c(c2)OCO3)CC1	–	–	–	–	–
C#CCOCCOCCOCCNc1nc(N2CCN(C(=O)[C@H]([C@@H](C)CC)n3cc([C@@H](N)CO)nn3)CC2)nc(N2CCN(C(=O)[C@H]([C@@H](C)CC)n3cc([C@@H](N)Cc4ccc(O)cc4)nn3)CC2)n1	–	–	–	–	–
CN(C)c1ccc([N+](=O)[O-])cc1C(=O)NCC(c1ccco1)N(C)C (stereo unspecified)	–	-5	–	–	–
COc1cc(/C=C/C(=O)OCC(=O)Nc2oc(C)c3c(C)n[nH]c(=O)c23)ccc1OC(F)F	–	–	–	–	–
Cc1nn(C(=O)CNS(=O)(=O)c2ccccc2)c(C)c1Sc1ccc(Cl)cc1	–	-7	–	–	–
Cc1onc(-c2ccccc2Cl)c1C(=O)Nc1ccc(S(=O)(=O)N2CCCC2)cc1	–	–	10	–	–
COc1ccc(CN2CCN(Cc3ccc(C(F)(F)F)cc3)CC2)c(OC)c1	–	-6	–	–	–
Cc1cc(C)cc(N(CC(=O)Nc2ccc(C)cc2Cl)S(=O)(=O)c2c(C)[nH]c(=O)[nH]c2=O)c1	–	–	22	–	–
CCCCCc1cc(=O)oc2c(C(CCN(CC)CC)c3ccc(N(C)C)cc3)c(OC)cc(OC)c12 (stereo unspecified)	–	–	11	–	–
O=C(N/N=C/c1c(O)ccc2ccccc12)c1cccc(C(F)(F)F)c1	–	–	12	–	–
CN(C)C(CNC(=O)CCc1nc2ccccc2s1)c1ccccc1 (stereo unspecified)	–	-7	–	–	–
O=c1ccc(OCCOc2ccccc2)nn1-c1ccccc1	–	–	17	–	–
CC(/C=C1\SC(=S)N(C(C(=O)O)C(C)C)C1=O)=C\c1ccccc1 (stereo unspecified)	–	-6	–	–	–
CCN(CC)CCOC(=O)c1cccc(Cl)c1	–	–	–	–	–
O=C(COC(=O)Cn1cnc2ccccc2c1=O)Nc1ccc(Cl)cc1	–	–	–	–	–
O=C(c1sc2ccccc2c1Cl)N(Cc1ccccc1Cl)C1CCS(=O)(=O)C1 (stereo unspecified)	–	–	–	–	–
CCN(CC)S(=O)(=O)c1ccc(NC(=O)C(C)N(c2ccc(OC)cc2)S(C)(=O)=O)cc1 (stereo unspecified)	–	–	–	–	–
CCC(CC)NC(=O)Cc1ccccc1OC	–	–	–	–	–
O=C(NC12CC3CC(CC(C3)C1)C2)c1ccc([N+](=O)[O-])cc1	–	–	–	–	–
O=C1S/C(=C\c2ccc(O)c([N+](=O)[O-])c2)C(=O)N1c1ccccc1Cl	–	-10	–	–	–
CN(C)S(=O)(=O)N1CCN(c2ccccc2Cl)CC1	–	–	–	–	–
O=C(NC1CC1)C1CCN(C2CCN(C(=O)CSc3ccccc3)CC2)CC1	–	–	–	–	–
CCCN(CCC)CCNC(=O)C1CCN(Cc2nc(-c3ccc(Cl)cc3)oc2C)CC1	-7.2	–	–	–	–
SMILES	TRPC6 inhibitor	TRPC4 inh	TRPC4 potent	TRPC6 activator	TRPC4 act
O=C(c1cccc(S(=O)(=O)N2CCN(c3ccccc3)CC2)c1)N1CCN(c2ccccc2O)CC1	–	–	–	–	–
Cc1cc(C)c2c(=O)n(CC(=O)Nc3cccc(Cl)c3C)sc2n1	–	–	16	–	–
CCCn1c(=O)c(C(=O)NNS(=O)(=O)c2ccc(Cl)cc2)c(O)c2ccccc21	–	–	–	–	–
CCn1c(=O)c2c(n3c(=S)[nH]nc13)-c1ccccc1CC21CCCCC1	–	–	–	–	–
Cc1ccc(C)c(CSc2nnc(CCN)o2)c1	–	–	–	–	81
O=C(C[n+]1cccc(Br)c1)c1ccc(-c2ccccc2)cc1	–	–	–	–	–
CCS(=O)(=O)c1nn2c(N)c(/C=C3/C=CC(=O)C(OC)=C3)c(=O)nc2s1	–	–	–	–	–
CC(C)CN(C(=O)COC(=O)COc1ccc2ccccc2c1)c1c(N)n(Cc2ccccc2)c(=O)[nH]c1=O	–	–	16	–	–
CCOC(=O)c1c(NCCN(C)C)c2ccccc2[nH]c1=O	–	–	–	–	–
CCC(CC)c1nnc(NC(=O)c2c(C)nn(Cc3ccccc3Cl)c2C)s1	–	–	21	–	–
CCOc1ccccc1N1CCN(S(=O)(=O)c2ccc(F)c(F)c2)CC1	–	–	–	–	–
CC1(C)CC(=O)C(C(C2=C(O)CC(C)(C)CC2=O)c2ccc(Cl)c([N+](=O)[O-])c2)C(=O)C1 (stereo unspecified)	–	–	–	–	46

Source: PubChem
